The nature of experiment [1]: Antifungal activity against Candida albicans clinical isolate 2 in presence of fluconazole. The format is functional. The method, boiled down:
(§1)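 Dose-dependent broth microdilution against fluconazole-resistant clinical isolates. Analogue concentration was varied while fluconazole was held fixed at each isolate's own MIC50, measured separately for fluconazole alone. EC50 is given as arithmetic mean ± SD of three independent experiments.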

For experiment [2], the system named is Candida albicans. Kind of experiment: Antifungal activity against Candida albicans HLY4123 after 16 hrs in presence of 0.05 ug/ml of fluconazole by ten fold serial dilution method. The experiment is classed as functional. The settings on record: HLY4123, 16 h.
Experiment [3] can be described thus: Antifungal activity against Candida albicans clinical isolate 8 in presence of fluconazole. The experiment is classed as functional. The method, boiled down:
as §1

Experiment [4] concerns Candida albicans. Kind of experiment: microbe, parasite or virus in culture. The settings on record: HLY4123, 16 h.
Experiment [5] is described as follows: Antifungal activity against Candida albicans clinical isolate 45 after 16 hrs in presence of 0.5 ug/ml of isavuconazole by broth microdilution assay. The experiment is classed as functional. On the technique in general: Dilution methods test growth across graded concentrations, often in twofold steps.
The nature of experiment [6]: Antifungal activity against fluconazole-resistant Candida albicans clinical isolate 17 after 16 hrs in presence of 12 ug/ml fluconazole by broth microdilution assay. The experiment is classed as functional.
Experiment [7] can be described thus: Antifungal activity against fluconazole-resistant Candida albicans clinical isolate 26 after 16 hrs in presence of 32 ug/ml fluconazole by broth microdilution assay. The format is functional.
Experiment [8] can be described thus: Antifungal activity against fluconazole-resistant Candida albicans clinical isolate 33 after 16 hrs in presence of 64 ug/ml fluconazole by broth microdilution assay. The format is functional.
Experiment [9] in a line: Antifungal activity against fluconazole-resistant Candida albicans clinical isolate 36 after 16 hrs in presence of 64 ug/ml fluconazole by broth microdilution assay. The format is functional.
Experiment [10] is described as follows: Antifungal activity against fluconazole-resistant Candida albicans clinical isolate 45 after 16 hrs in presence of 96 ug/ml fluconazole by broth microdilution assay. The format is functional.
Experiment [11] relates to Candida albicans. Description: Antifungal activity against Candida albicans HLY4123 after 16 hrs in presence of 0.001 ug/ml of isavuconazole by ten fold serial dilution method. The experiment is classed as functional. The settings on record: HLY4123, 16 h.
In experiment [12] the test system is Candida albicans. Kind of experiment: Antifungal activity against Candida albicans HLY4123 at 0.015 nM to […] after 16 hrs in presence of […] of fluconazole by checkerboard assay. The format is functional. The method, boiled down:
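Analogue and fluconazole were combined in a checkerboard format against C. albicans HLY4123. Fractional inhibitory concentration indices were calculated, with 0.5 taken as the upper limit for pharmacological synergy.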

Where only a bound is given, the exact number is not on record here.

Regarding `COc1ccc(-n2nc(C(=O)NCC(=O)NCCC3=CCCCC3)c3ccccc3c2=O)c(OC)c1`, the EC50 (as a rule, the midpoint of the concentration-response curve) in experiment [1] was 470 nM; in experiment [2], 49 nM; in [3], 220 nM; in [4], 15 nM.

As to `COc1cc(Br)ccc1-n1cc(C(=O)NCC(=O)NCCC2=CCCCC2)c2ccc(C#CCCCO)cc2c1=O`, the EC50 in experiment [4] was over 100000 nM.

In turn, `Cc1c(Cl)ccc2c1NC(=O)[C@@]21[C@H]2C(=O)N(c3ccccc3)C(=O)[C@H]2[C@H]2CN(C(=O)OCc3ccccc3)CCN21` had an EC50 in [4] of 0.3 nM.

For `COc1cc(Br)ccc1-n1cc(C(=O)NCC(=O)NCCC2=CCCCC2)c2occc2c1=O`, the EC50 in experiment [4] was over 10000 nM.

The compound `COc1cc(Br)ccc1-n1cc(C(=O)N[C@@H](CCCCNC(=O)OCc2ccccc2Cl)C(=O)NCCC2=CCCCC2)c2ccccc2c1=O` showed an EC50 in experiment [4] of 23 nM.

For the compound `COc1cc(Br)ccc1-n1cc(C(=O)NCC(=O)NCCC2=CCCCC2)c2ccccc2c1=O`, the EC50 turned out to be 24 nM in [2]; 110 nM in experiment [5]; 74 nM in experiment [6]; 11 nM in [7]; 371 nM in experiment [8]; 32 nM in experiment [9]. Further, the EC50 in experiment [10] was found to be 170 nM; in [11], 6 nM; in experiment [4], 3 nM. Also, the “fractional inhibitory concentration index (FICI)” value in [12] is reported as under 0.17.

For the compound `COc1cc(Br)ccc1-n1nc(C(=O)NCC(=O)NCCC2=CCCCC2)c2ccccc2c1=O`, the EC50 was 7 nM in experiment [2]; 13 nM in [5]; 39 nM in [6]; 17 nM in [7]; 72 nM in experiment [8]; 20 nM in [9]. Moreover, the 50% effective concentration (EC50) in [10] is 65 nM; in experiment [11], 4 nM; in experiment [4], 1 nM. Moreover, the “fractional inhibitory concentration index (FICI)” value in [12] was under 0.12.

Take `COc1cc(Br)ccc1-n1cc(C(=O)NCC(=O)NCCC2=CCCCC2)c2ccc(Br)cc2c1=O`: the EC50 in experiment [4] amounted to 3 nM.

Turning to `COc1ccc(-n2cc(C(=O)NCC(=O)NCCC3=CCCCC3)c3ccccc3c2=O)c(OC)c1`, the EC50 in [4] was 33 nM.

In the case of `COc1cc(Br)ccc1-n1cc(C(=O)NCC(=O)NCCC2=CCCCC2)c2sccc2c1=O`, the response in experiment [4] was half-maximal at 230 nM (EC50).

Regarding `COc1cc(Br)ccc1-n1cc(C(=O)NCCc2ccccc2)c2ccccc2c1=O`, in experiment [4], the EC50 is 220 nM.

As for `COc1cc(C)ccc1-n1cc(C(=O)NCC(=O)NCCC2=CCCCC2)c2ccccc2c1=O`, the response in experiment [4] was half-maximal at 65 nM (EC50).

In experiment [4], `COc1cc(Br)ccc1-n1cc(C(=O)NCC(=O)NCCc2ccccc2)c2ccccc2c1=O` showed an EC50 of 20 nM.

In the case of `COc1cc(C#CCCCO)ccc1-n1cc(C(=O)NCC(=O)NCCC2=CCCCC2)c2ccccc2c1=O`, the half-maximal effective concentration (EC50) in experiment [4] was over 100000 nM.

These data come from ChEMBL document CHEMBL3875229, “Potent Antifungal Synergy of Phthalazinone and Isoquinolones with Azoles Against Candida albicans” (ACS Med Chem Lett, 2017).
